Measured values reported in ChEMBL document CHEMBL4732082, “Development of novel benzimidazole-derived neddylation inhibitors for suppressing tumor growth invitro and invivo” (Eur J Med Chem, 2021).
pIC50: −log10 of the molar value. Activity calls are given as the source filed them. The calls are words filed in the database; no cut-off is given here.

How the values were obtained:
A549 [1] = assay: Induction of apoptosis in human A549 cells assessed as late apoptotic cells at 20 uM after 48 hrs by Annexin V-FITC/PI double staining based flow cytometric analysis (reference value: 4.62%); assay type: functional
[2] = target: T1, NEDD8-activating enzyme E1 regulatory subunit (Homo sapiens) (UniProt Q13564); assay: Inhibition of NAE-mediated UBE2M neddylation in human A549 cells at 12.5 to 25 uM measured after 6 to 12 hrs by Western blot analysis; assay type: cell-based; settings: dose 12.5-25 µM, time 6-12 hrs
T1 sequence (whole entry): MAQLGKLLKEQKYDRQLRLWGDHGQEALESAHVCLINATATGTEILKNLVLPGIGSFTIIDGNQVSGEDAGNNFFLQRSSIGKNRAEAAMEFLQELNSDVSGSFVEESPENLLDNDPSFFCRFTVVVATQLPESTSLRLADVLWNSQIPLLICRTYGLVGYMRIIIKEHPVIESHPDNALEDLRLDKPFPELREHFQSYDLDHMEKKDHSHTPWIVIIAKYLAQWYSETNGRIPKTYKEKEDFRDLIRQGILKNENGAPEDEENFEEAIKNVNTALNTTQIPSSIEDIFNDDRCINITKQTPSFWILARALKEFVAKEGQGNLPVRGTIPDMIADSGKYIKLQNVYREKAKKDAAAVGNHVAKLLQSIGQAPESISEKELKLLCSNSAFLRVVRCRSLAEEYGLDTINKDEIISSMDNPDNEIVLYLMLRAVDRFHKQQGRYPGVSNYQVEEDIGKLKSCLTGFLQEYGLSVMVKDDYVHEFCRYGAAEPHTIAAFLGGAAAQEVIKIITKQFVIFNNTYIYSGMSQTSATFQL
Procedure, shortened: (§1)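 A549 cells were treated 6 or 12 h with graded concentrations (4.5–75 μM) against a 0.1% DMSO control. Cells were washed in cold PBS, lysed in RIPA on ice and cleared by centrifugation, and protein was normalized. Cullin-Nedd8 was resolved on non-reducing SDS-PAGE and Wee1/p27 under reducing conditions, then detected by Western blot.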

[3] = target: T1, NEDD8-activating enzyme E1 regulatory subunit (Homo sapiens); assay: Inhibition of NAE-mediated neddylation in human A549 cells assessed as suppression of cullin2-Nedd8 adduct formation at 12.5 to 25 uM measured after 6 to 12 hrs by Western blot analysis; assay type: cell-based; settings: dose 12.5-25 µM, time 6-12 hrs; procedure, shortened: as §1
A549 [4] = assay: Induction of apoptosis in human A549 cells assessed as late apoptotic cells at 10 uM after 48 hrs by Annexin V-FITC/PI double staining based flow cytometric analysis (reference value: 4.62%); assay type: functional
A549 [5] = assay: Induction of apoptosis in human A549 cells assessed as early apoptotic cells at 10 uM after 48 hrs by Annexin V-FITC/PI double staining based flow cytometric analysis (reference value: 2.04%); assay type: functional
A549 [6] = assay: Antiproliferative activity against human A549 cells assessed as inhibition of cell proliferation at 100 uM incubated for 48 hrs by CCK-8 assay relative to control; assay type: functional; design: scale not given: the % may be the effect or the level left
Procedure, shortened: (§2)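 Cells from ATCC, passaged six times, grown in DMEM with 10% FBS and penicillin/streptomycin at 37 °C under 5% CO2. Seeded at 2500 cells/well, cultured overnight, treated 48 h, viability read by CCK-8. Run in triplicate; values are the mean of three experiments.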

[7] = target: T2, NEDD8-activating enzyme E1 catalytic subunit (Homo sapiens, UniProt Q8TBC4); assay: Inhibition of NAE (unknown origin)-mediated neddylation assessed as suppression of cullin1-Nedd8 adduct formation preincubated for 10 mins followed by ATP addition and measured after 30 mins by immunoblot analysis
T2 sequence (Q8TBC4 whole entry): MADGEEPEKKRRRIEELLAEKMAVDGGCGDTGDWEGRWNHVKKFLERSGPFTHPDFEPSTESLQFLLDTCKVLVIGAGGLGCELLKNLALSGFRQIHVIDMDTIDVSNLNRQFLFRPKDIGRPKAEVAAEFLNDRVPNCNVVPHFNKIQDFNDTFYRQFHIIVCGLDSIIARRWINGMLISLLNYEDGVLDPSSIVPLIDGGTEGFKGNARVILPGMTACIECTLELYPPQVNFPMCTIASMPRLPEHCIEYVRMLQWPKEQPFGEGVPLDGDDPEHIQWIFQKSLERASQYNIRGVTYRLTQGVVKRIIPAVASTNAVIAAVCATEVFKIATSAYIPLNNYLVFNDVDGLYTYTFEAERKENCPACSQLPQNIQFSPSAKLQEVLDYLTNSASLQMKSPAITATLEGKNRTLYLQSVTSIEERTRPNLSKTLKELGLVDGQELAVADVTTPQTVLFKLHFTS

[8] = Cytotoxicity against human […] cells incubated for 48 hrs by CCK-8 assay; assay type: cell-based; procedure, shortened: as §2
A549 [9] = assay: Induction of Wee1 accumulation in human A549 cells at 50 uM incubated for 6 to 12 hrs by Western blot analysis; assay type: functional, cell-based; settings: time 6-12 hrs; procedure, shortened: as §1

inhibition [2]: Active | inhibition [3]: Active | pIC50 [7]: 5.26
Compound: CCOc1nc2cccc(C(=O)NCCc3ccc(Cl)cc3Cl)c2n1Cc1ccc(-c2ccccc2-c2nnn[nH]2)cc1
Activity (A549 [1]): 7.03% | Activity (A549 [4]): 4.62% | Activity (A549 [5]): 2.04% | Activity (A549 [6]): 83.9% | pIC50 [8]: 4.12 | Activity (A549 [9]): Active
